The list is not random: actives were taken first. Their share in the collection is about 1.3%.
PLC-beta3 inh: human PLC-beta3 inhibitors, primary screen, biochemical, fluorescence | 0.18% of 370,000 active | Purified PLC-beta3, fluorogenic substrate | 1-phosphatidylinositol 4,5-bisphosphate phosphodiesterase beta-3 (Homo sapiens), Q01970 | inhibition, % at 12.2 µM; in the data active = inhibition above about 11%;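 also: 0% = median of compound wells on plate and 100% = full blocker control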
NTR1 agonist: agonists of human NTR1, primary screen, imaging, U2OS cells, beta-arrestin-GFP, high content | NTR1-U2OS beta-arrestin-GFP spot imaging, agonist mode | activation, % at 20 µM | 0.17% of 330,000 active | AID 493036, 2011;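 active = activation at or above 40% of the spot to cytoplasm intensity ratio, with at least 20 cells analyzed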;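 also: 0% = DMSO without peptide and 100% = 100 nM NTR1 peptide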
Arr AP2 block: inhibitors of beta-arrestin/AP2 binding, primary screen, biochemical, GPCR trafficking, flow cytometry. beta-arrestin 1 C-terminal peptide binding to AP2 beta2-adaptin appendage (human). FITC-arrestin peptide / GST-AP2 beads; AP2 beta2 appendage carries R879A mutation. inhibition, % at 10 µM. 0.31% of 340,000 active. AID 504490, 2011;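 active = inhibition above a set limit, near 3 SD of compounds lacking own fluorescence, cut at about 54% in these data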;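 also: plate controls were DMSO wells for no effect and 5 µM unlabelled arrestin peptide for full effect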
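System: GST-AP2 R879A bound to glutathione beads, E. coli-expressed. Also added: 50 nM FITC-arrestin peptide. Schedule: compound with beads 12 min RT, then probe 1 h RT. Signal: bead flow cytometry, FITC channel. Read-out basis: percent response.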
PLCg1 inh: PLC-gamma1 enzyme inhibitors, primary screen, biochemical, fluorescence, purified enzyme. fluorogenic substrate. inhibition, % at 12.2 µM. 0.84% of 370,000 active. AID 720700, 2013; in the data active = inhibition above about 9.5%
Arr AP2 CP1: inhibitors of arrestin peptide binding to AP2, confirmation, biochemical, cherry pick 1, flow cytometry beads; shares compounds with Arr AP2 block; GST-AP2 beads, FITC arrestin peptide binding; GST-fused beta2-adaptin appendage, R879A mutant; inhibition, % at 10 µM; 2% of 1,300 active; AID 504908, 2011;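 active = inhibition above a set limit, roughly 3 SD of non-fluorescent compound noise, cut at about 38% in these data; inactive = inhibition at or below that limit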;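 also: loss of bead fluorescence from 50 nM FITC arrestin peptide bound to appendage; 0% = negative control wells and 100% = excess unlabelled arrestin peptide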
GST GSH counter: GST-fluorescein capture on glutathione beads, confirmation, artefact control for arrestin-AP2 inhibitor project, biochemical, cherry pick 1, flow cytometry; GST-fluorescein binding to GSH beads, fluorescence, counter-screen; shares compounds with Arr AP2 block; 2% of 1,300 active; inhibition, % at 10 µM; AID 588338, 2011;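 active = inhibition above 50%, about 3 SD of the inhibition seen with non-fluorescent compounds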;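 also: fluorescein maleimide labelled GST captured on 4 micron glutathione beads; higher means more loss of bead fluorescence from quenching or blocked binding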
The depositor's hits bear a star; x = no result shown.

SMILES | PLC-beta3 inh | NTR1 agonist | Arr AP2 block | PLCg1 inh | Arr AP2 CP1 | GST GSH counter
C=CCC12C=C(OC)C(=O)C(C1=O)C(c1ccc(OC)cc1)C2C (stereo not drawn) | -4 | x | x | 1 | x | x
CCN(CC)C(=O)c1ncn2c1C(=O)N[C@H](C)C2 | 4 | x | x | -1 | x | x
O=C(OC1CCOC1=O)c1cccc(S(=O)(=O)Nc2cccc(Cl)c2)c1 (stereo not drawn) | -192 | -1 | 63* | 4 | -10 | -4
Cc1ccc(NC(=O)c2ccc(=O)[nH]c2)cc1S(=O)(=O)N1CCCCC1 | -9 | 1 | 12 | 0 | -7 | -5
CC(C)CNc1cccc2c1S(=O)(=O)N[C@@H](CC(C)C)CO2 | -3 | x | x | -5 | x | x
CCn1c(=O)n(CC(=O)Nc2cc(OC)ccc2OC)c(=O)c2ccccc21 | 0 | 1 | 26 | 5 | -5 | 15
O=C(Nc1ccc(F)cc1)Nc1cnccn1 | -6 | 0 | 4 | -2 | 2 | -5
Cc1cc(F)ccc1C(=O)N1CCC(Oc2cccnc2)CC1 | 4 | x | x | -2 | x | x
COc1cccc(CNC(=O)c2cc(S(=O)(=O)N3CCOCC3)ccc2N2CCCC2)c1 | -8 | 2 | -11 | -5 | 21 | 7
CCC1(c2ccccc2)CN(C)C1=O (stereo not drawn) | -1 | x | x | 1 | x | x
O=C(O)CCC(=O)NNC(=O)c1cccc(Br)c1 | -24 | 0 | 58* | -3 | 0 | -5
CC(Cc1ccccn1)NC(=O)c1ccc(OC2CCN(Cc3ccccn3)CC2)cc1 (stereo not drawn) | -7 | 0 | 62* | 0 | 11 | 1
O=C(CC12CC3CC(CC(C3)C1)C2)NC(Cc1ccccc1)C(=O)O (stereo not drawn) | -2 | 1 | 55* | 0 | -1 | 9
Cc1ccc(C=NNC(=O)CSc2nc3sc4c(c3c(=O)n2-c2ccccc2)CCCC4)s1 | 1 | x | x | -3 | x | x
Cc1cccc(CN2CCN(C3CN(Cc4cn(Cc5ccc(C(F)(F)F)cc5)nn4)S(=O)(=O)C3)CC2)c1 (stereo not drawn) | 1 | x | x | -240 | x | x
CCOc1ccc(C(=O)Nc2c3c(nn2-c2ccc(C)cc2)CS(=O)C3)cc1OCC (stereo not drawn) | 4 | 0 | 2 | 7 | x | x
CC(C)CCn1cnc2c(sc3nc4c(cc32)CSC(C)(C)C4)c1=O | 2 | 1 | 104* | 0 | -5 | 8
CCCCCCNC(=O)C1CSCCS(=O)(=O)N1Cc1ccccc1 (stereo not drawn) | 1 | x | x | 1 | x | x
CCOc1ccc(OCCCC(=O)N2CCN(S(=O)(=O)c3ccccc3C#N)CC2)cc1 | -3 | -1 | 57* | 0 | -14 | 0
CC1CCN(C(=O)CN2C(=O)COc3ccc(Cl)cc32)CC1 | -3 | 0 | -2 | 3 | x | x
Cc1ccccc1C(=O)Nc1nnc(-c2ccc(F)cc2)o1 | -1 | -2 | -11 | 2 | x | x
Cc1cc(=O)[nH]c(SCC(=O)Nc2ccc(F)c(F)c2)n1 | 0 | x | x | -2 | x | x
Cc1ccccc1CNC(=O)C1CCC(=O)N(Cc2cccc(F)c2)C1 (stereo not drawn) | -4 | 1 | 4 | 3 | -1 | -2
Fc1ccc(-c2nc(-c3cccs3)no2)cc1 | -5 | 1 | 30 | 2 | x | x
COc1ccc(C(=O)NNS(=O)(=O)c2ccccc2)cc1 | 0 | 0 | -7 | -1 | x | x
SMILES | PLC-beta3 inh | NTR1 agonist | Arr AP2 block | PLCg1 inh | Arr AP2 CP1 | GST GSH counter
CCCCOCC1CN(CCCC)S(=O)(=O)c2c(cccc2N2CCCC2)O1 (stereo not drawn) | -1 | x | x | 0 | x | x
CCN(C(=O)COC(=O)Cc1c[nH]c2ccccc12)c1c(N)n(Cc2ccccc2)c(=O)[nH]c1=O | -11 | -1 | 71* | -3 | -5 | -6
O=C(CNS(=O)(=O)c1ccccc1)OCC(=O)c1c[nH]c2ccccc12 | -14 | -1 | 76* | -9 | 9 | -6
Cc1cc(S(=O)(=O)N2CCCC2)ccc1OCC(=O)Nc1ccccc1 | -2 | -2 | 64* | 3 | -8 | -13
O=C1N/C(=C/c2cccn2-c2ccc(F)cc2)C(=O)N1Cc1ccccc1F | -6 | 5 | 105* | -6 | 8 | 2
C[N+](C)(C)CC/C=C1/c2ccccc2CSc2ccccc21 | -1 | 0 | -19 | 6 | x | x
CCN1/C(=C/c2ccc3cc(C)ccc3[n+]2C)Sc2ccc3sccc3c21 | -8 | x | 78* | -11 | 68* | 43
CCCCc1cc(=O)oc2cc(C)cc(OC(C)C(=O)NCc3ccncc3)c12 (stereo not drawn) | -65 | 1 | 67* | -35 | -6 | -5
c1ccc(-c2nn(Cc3ncco3)c3ccccc23)cc1 | 3 | x | x | 2 | x | x
C[C@@H](C(=O)Nc1ccc2c(c1)OCO2)n1c(=O)[nH]c2ccccc2c1=O | -11 | 2 | 4 | -1 | -3 | -4
NC(=O)CSc1nc2c(c(=O)n1-c1ccccc1)C1(CCCCC1)Cc1ccccc1-2 | -1 | 13 | 63* | -2 | -10 | -6
CCOC(=O)[C@]12CCCC=C1N(Cc1ccc(OC)cc1)C(=O)[C@@H]2CC(=O)N1CCC(c2ccccc2)CC1 | 0 | x | x | 3 | x | x
CCCCNC(=O)NCC1CCN(Cc2ccc(OC)cc2)CC1 | 1 | x | x | 0 | x | x
O=C(N/N=C/c1ccco1)c1cc(-c2ccc3ccccc3c2)n[nH]1 | -1 | 2 | 56* | 1 | 5 | -11
CC(C)(C)[C@H]1C=C(C(=O)N2CCOCC2)O[C@@H](OCCCCO)C1 | 3 | -1 | 54* | -2 | -7 | -2
Cc1cccc(C(=O)Oc2ccc(/C=N/NC(=O)Cc3ccc([N+](=O)[O-])cc3)cc2)c1 | 2 | 6 | 105* | 0 | -3 | 59*
CC(C)n1cc(C(=O)N2CCCC(N3CCN(c4ccc(F)cc4)CC3)C2)cn1 (stereo not drawn) | -4 | -1 | -11 | 3 | x | x
Cc1nn(C(=O)N2CCOCC2)c(C)c1CN1C(=O)c2ccccc2C1=O | -3 | 0 | 5 | -1 | x | x
CCC(C)c1ccc(NC(=O)CSc2nnc(-c3cccc(C)c3)n2C)cc1 (stereo not drawn) | 5 | x | x | 1 | x | x
Cc1cc(C(=O)Nn2cnc3ccccc3c2=O)ccc1[N+](=O)[O-] | 3 | -1 | 54* | -2 | 2 | 3
Cc1ccc(SCC(=O)OCC(=O)NCCNC(=O)COC(=O)CSc2ccc(C)c(C)c2)cc1C | -10 | -1 | 68* | 0 | -4 | -2
COc1ccc(S[C@]2(C(=O)N3CCN(c4ncccn4)CC3)CC(=O)N(c3ccc(Cl)cc3)[C@@H]2c2ccc(OC)cc2)cc1 | -4 | x | x | 0 | x | x
CCOc1ccc(-c2c(C(=O)N/N=C/c3cccs3)nnn2-c2nonc2N)cc1 | -17 | 0 | 61* | -2 | 4 | -5
